Test results as given in ChEMBL document CHEMBL1133659, “3,4-dihydro-2(1H)-quinolinone as a novel antidepressant drug: synthesis and pharmacology of 1-[3-[4-(3-chlorophenyl)-1-piperazinyl]propyl]-3,4- dihydro-5-methoxy-2(1H)-quinolinone and its derivatives” (J Med Chem, 2000).

Tests used:
[1] = species on record: Mus musculus; test: Effect on recovery time for coma induced in mice by cerebral concussion (control group); assay type: functional
How it was run: (§1)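 Groups of 10 mice received compound orally 1 h before head concussion, at 100 mg/kg unless another dose is noted. Vehicle was 0.5% gum arabic in saline, and controls received vehicle alone. The read-out was time to reappearance of the righting reflex (mean ± SE s), expressed as % of control. Two-tailed t-test was used.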

[2] = species on record: Mus musculus; test: Effect on recovery time for coma induced in mice by cerebral concussion (treated group); assay type: functional; how it was run: as §1
[3] = species on record: Mus musculus; test: Effect on the sleeping time of mice before halothane load (control group); assay type: functional
How it was run: (§2)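 Groups of 10 mice received compound orally 1 h before testing, at 100 mg/kg unless another dose is noted. Vehicle was 0.5% gum arabic in 0.9% saline, and controls received vehicle alone. Mice were exposed to 4% halothane in air at 2 L/min. Sleeping time ran from loss to recovery of righting reflex (mean ± SE s), expressed as % of control. Two-tailed t-test was used.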

[4] = test system: Mus musculus; test: Effect on the sleeping time of mice anesthetized with halothane (treated group); assay type: functional; how it was run: as §2
[5] = molecular target: T1, Sigma non-opioid intracellular receptor 1 (Rattus norvegicus, UniProt Q9R0C9); test: Binding affinity for sigma receptor was evaluated by the inhibitory effect on [3H]DTG to rat whole brain membranes; assay type: cell membranes
T1 sequence (Q9R0C9 whole entry): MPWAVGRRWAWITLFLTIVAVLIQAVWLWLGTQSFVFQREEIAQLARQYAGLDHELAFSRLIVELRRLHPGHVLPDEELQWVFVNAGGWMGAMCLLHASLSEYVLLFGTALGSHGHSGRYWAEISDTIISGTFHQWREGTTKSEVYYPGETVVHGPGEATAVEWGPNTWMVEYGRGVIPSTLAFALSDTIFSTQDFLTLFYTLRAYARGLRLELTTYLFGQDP
How it was run: (§3)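 Bound ligand collected by filtration onto PEI-soaked filters and counted by scintillation; nonspecific binding defined with haloperidol. IC50 by nonlinear least-squares fit; mean ± SE of three experiments, or a single experiment where no SE is given.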

[6] = test system: Mus musculus; test: Effect on the sleeping time of mice anesthetized with halothane (treated group) (p <0.01); assay type: functional; how it was run: as §2
[7] = molecular target: T1, Sigma non-opioid intracellular receptor 1; test: Binding affinity for sigma receptor was evaluated by the inhibitory effect on [3H]DTG to rat whole brain membranes.; assay type: functional, cell membranes; how it was run: as §3
[8] = test system: Mus musculus; test: Effect on Immobility Time in the Forced-Swimming Test in Mice at the dose of 0 mg/kg po; assay type: functional
How it was run: (§4)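 Mice, 8 per group. Dosing was oral, either as a single dose 1 h before testing on day 2 or repeated once daily for 4 days. Each mouse swam 6 min in a cylinder with 6 cm of water at 22-23 °C, and immobility was scored over the last 4 min. Results are mean ± SE seconds and % of control, analysed by one-way ANOVA with Dunnett's test.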

[9] = test system: Mus musculus; test: Effect on Immobility Time in the Forced-Swimming Test in Mice at the dose of 1 mg/kg po; assay type: functional; how it was run: as §4
[10] = test system: Mus musculus; test: Effect on Immobility Time in the Forced-Swimming Test in Mice at the dose of 10 mg/kg po; assay type: functional; how it was run: as §4

Row | SMILES | RRT [1] | RRT [2] | Sleeping time [3] | Sleeping time [4] | IC50 [5] | also measured
1 | COc1cccc2c1CCC(=O)N2CCCN1CCN(c2cc(Cl)cc(Cl)c2)CC1 | 133 s | 168 s | 363 s | 310 s | – | –
2 | COc1cccc2c1ccc(=O)n2CCCN1CCN(c2cccc(C(F)(F)F)c2)CC1 | 128 s | <65 s | – | – | 0.82 µM | –
3 | O=C1CCc2c(Cl)cccc2N1CCCN1CCN(c2cccc(Cl)c2)CC1 | – | – | 548 s | 677 s | – | –
4 | COc1cccc(N2CCN(CCCN3C(=O)CCc4c(OC)cccc43)CC2)c1 | – | – | 478 s | 579 s | – | –
5 | COc1cccc2c1CCC(=O)N2CCN1CCN(c2cccc(Cl)c2)CC1 | – | – | 498 s | 676 s | – | –
6 | NC(=O)[C@@H]1CCCN1C(=O)[C@H](Cc1c[nH]cn1)NC(=O)[C@@H]1CCC(=O)N1 [PROTIRELIN] | 173 s | <44 s | 663 s | <377 s | – | –
7 | CC(=O)Nc1cccc(N2CCN(CCCN3C(=O)CCc4c(Cl)cccc43)CC2)c1 | – | – | 565 s | – | 0.67 µM | Sleeping time [6]: <778 s
8 | COc1cccc2c1CCC(=O)N2CCCN1CCN(c2ccc(Cl)cc2)CC1 | – | – | 465 s | 496 s | – | IC50 [7]: 0.46 µM
9 | COc1cccc2c1CCC(=O)N2CCCN1CCN(c2cccc(F)c2)CC1 | – | – | 465 s | 600 s | – | –
10 | Nc1cccc(N2CCN(CCCN3C(=O)CCc4c(Cl)cccc43)CC2)c1 | – | – | 504 s | 646 s | 0.71 µM | –
11 | O=C(Oc1ccc2c(c1)CCC(=O)N2CCCN1CCN(c2ccccc2)CC1)c1ccccc1 | – | – | 561 s | <1097 s | – | IC50 [7]: > 10 µM
12 | O=C1CCc2c(Cl)cccc2N1CCCN1CCN(c2cccc([N+](=O)[O-])c2)CC1 | 152 s | 110 s | – | – | 0.39 µM | –
13 | O=c1ccc2ccc(O)cc2n1CCCN1CCN(c2ccc(F)cc2)CC1 | – | – | 561 s | 582 s | 1.32 µM | –
14 | Br.O=C1CCc2c(Cl)cccc2N1CCCN1CCN(c2cccc(O)c2)CC1 | – | – | 564 s | 529 s | 0.24 µM | –
15 | COc1ccc2c(c1)CCC(=O)N2CCCN1CCN(c2cccc(Cl)c2)CC1 | – | – | 566 s | <770 s | – | –
16 | Cc1cccc(N2CCN(CCCOc3ccc4ccc(O)nc4c3)CC2)c1C | – | – | 311 s | <956 s | – | –
17 | CN1C(=O)CN=C(c2ccccc2)c2cc(Cl)ccc21 [DIAZEPAM] | – | – | 245 s | <709 s | – | –
18 | COc1ccc2c(c1)N(CCCN1CCN(c3cccc(Cl)c3)CC1)C(=O)CC2 | – | – | 566 s | <1280 s | – | –
19 | CC(C)=CCN1CC[C@@]2(C)c3cc(O)ccc3C[C@@H]1[C@@H]2C | 170 s | <72 s | 549 s | <370 s | – | –
20 | CCOc1cccc2c1CCC(=O)N2CCCN1CCN(c2cccc(Cl)c2)CC1 | 113 s | <31 s | 353 s | <238 s | 0.87 µM | –
21 | C[C@@H]1CN(CCCn2c3ccccc3c3ccccc32)C[C@H](C)N1 [RIMCAZOLE] | 131 s | 115 s | 482 s | 490 s | – | –

Row | SMILES | RRT [1] | RRT [2] | Sleeping time [3] | Sleeping time [4] | IC50 [5] | also measured
22 | COc1cccc2c1ccc(=O)n2CCCN1CCN(c2cccc(Cl)c2)CC1 | 122 s | 131 s | – | – | 0.98 µM | –
23 | O=C1CCc2c(O)cccc2N1CCCN1CCN(c2cccc(Cl)c2)CC1 | – | – | 585 s | 516 s | – | –
24 | COc1cccc2c1CCC(=O)N2CCCN1CCN(c2cccc(Cl)c2)CC1.Cl | 180 s | <36 s | 566 s | <294 s | – | Time [8]: 115 s; Time [9]: <56 s; Time [10]: <61 s
25 | CCCOc1cccc(N2CCN(CCCN3C(=O)CCc4c(Cl)cccc43)CC2)c1 | – | – | 465 s | 393 s | 0.37 µM | –
26 | COc1cccc2c1CCC(=O)N2CCCCN1CCN(c2cccc(Cl)c2)CC1 | – | – | 478 s | 549 s | – | –
27 | COc1cccc2c1ccc(=O)n2CCCN1CCN(c2cccc(Br)c2)CC1 | 122 s | <70 s | – | – | – | –
28 | CSc1cccc2c1CCC(=O)N2CCCN1CCN(c2cccc(Cl)c2)CC1 | – | – | 363 s | 439 s | – | –
29 | COc1cccc2c1CCC(=O)N2CCCN1CCN(c2cccc([N+](=O)[O-])c2)CC1 | 141 s | <74 s | 553 s | <339 s | 0.87 µM | –
30 | COc1cccc2c1N(CCCN1CCN(c3cccc(Cl)c3)CC1)C(=O)CC2 | 128 s | 109 s | – | – | 0.6 µM | –
31 | COc1cccc2c1CCC(=O)N2CCCN1CCN(c2cccc(C)c2)CC1 | – | – | 353 s | 426 s | – | –
32 | COc1cccc2c1CCC(=O)N2CCCN1CCN(c2ccccc2Cl)CC1 | – | – | 465 s | 675 s | 0.26 µM | –
33 | COc1cccc(N2CCN(CCCN3C(=O)CCc4c(Cl)cccc43)CC2)c1 | 132 s | <36 s | 548 s | <277 s | 0.13 µM | –
34 | O=c1ccc2ccccc2n1CCCN1CCN(c2cccc(Cl)c2)CC1 | 138 s | 111 s | 616 s | 704 s | 0.62 µM | –
35 | CC(C)Oc1cccc2c1CCC(=O)N2CCCN1CCN(c2cccc(Cl)c2)CC1 | – | – | 353 s | 304 s | – | –
36 | COc1cccc2c1CCC(=O)N2CCCN1CCN(c2cccc(C(F)(F)F)c2)CC1 | 134 s | <48 s | 379 s | <250 s | 0.49 µM | –
37 | COc1cccc(N2CCN(CC(=O)NC3c4c(O)c(C)cc(C)c4CC3(C)C)CC2)c1 (centres undefined) | 210 s | <54 s | 625 s | <373 s | > 15 µM | Time [8]: 120 s; Time [9]: 119 s; Time [10]: 123 s
38 | COc1cccc2c1CCC(=O)N2CCCN1CCN(c2cccc(N)c2)CC1 | – | – | 553 s | <1380 s | – | –
39 | COc1cccc2c1CCC(=O)N2CCCN1CCN(c2cccc(O)c2)CC1 | – | – | 483 s | 400 s | – | IC50 [7]: 0.81 µM
40 | COc1cccc2c1CCC(=O)N2CCCN1CCN(c2cccc(C#N)c2)CC1 | – | – | 553 s | 465 s | – | –
41 | COc1cccc2c1CCC(=O)N2CCCN1CCN(c2cccc(Br)c2)CC1 | 136 s | <61 s | 498 s | <267 s | 0.42 µM | –
42 | Nc1cccc2c1CCC(=O)N2CCCN1CCN(c2cccc(Cl)c2)CC1 | 128 s | 129 s | – | – | – | –
